Bioassay records deposited in PubChem BioAssay by The Scripps Research Institute Molecular Screening Center.
Only some compounds are listed: those with a hit (about 2.7% of all), similar ones and a draw of the others.
OXTR agonist: agonists of human oxytocin receptor | P30559 | CHO-OTR cells, Fluo-8 calcium fluorescence; normalized: DMSO 0%, oxytocin 100% | 320,000 tested, 0.32% active | activation, % at 3 µM | AID 2435;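 active means activation above the mean of all tested compounds plus 3 SD, cutoff set per screening run, cut at about 20% in these data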;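 further: peak over basal fluorescence ratio from a 100 s FLIPR kinetic read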
Target sequence (P30559 whole entry, looked up): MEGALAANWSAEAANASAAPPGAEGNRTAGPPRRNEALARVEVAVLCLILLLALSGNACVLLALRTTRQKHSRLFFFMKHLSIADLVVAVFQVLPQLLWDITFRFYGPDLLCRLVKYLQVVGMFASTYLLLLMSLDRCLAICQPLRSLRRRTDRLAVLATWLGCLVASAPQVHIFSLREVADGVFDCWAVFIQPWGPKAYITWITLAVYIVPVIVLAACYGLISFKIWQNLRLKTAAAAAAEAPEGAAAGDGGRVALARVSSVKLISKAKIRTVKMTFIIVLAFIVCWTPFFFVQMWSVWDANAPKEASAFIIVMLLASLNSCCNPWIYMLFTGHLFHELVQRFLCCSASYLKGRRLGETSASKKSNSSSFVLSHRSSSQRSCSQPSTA
CHO parental Ca: counter-screen for OX1R antagonists: effect in parental CHO cells. parental CHO-K1, ATP-induced calcium, Fluo-8 fluorescence. inhibition, % at 5.6 µM. 330,000 tested, 0.63% active;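 active means inhibition above that plate's mean sample inhibition plus 3 SD, cut at about 26% in these data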;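 further: 0% = ATP-challenged DMSO wells and 100% = DMSO wells without ATP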
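Assay system – parental CHO cells · Reagent – ATP stimulus · Detection – intracellular calcium via Fluo-8 no-wash fluorescent dye · Evaluation – percent inhibition of ATP-evoked calcium rise, normalized to controls · Controls – ATP wells versus no-ATP DMSO wells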
OX1R antag-1: human HCRTR1 antagonism. O43613. inhibition, % at 5 µM. 330,000 tested, 0.43% active. CHO/OX1R cells, Fluo-8 calcium fluorescence, orexin A;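 active means inhibition above its plate's threshold, mean inhibition of all tested compounds on the plate plus 3 SD, cut at about 37% in these data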;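 further: 0% = orexin A challenge wells and 100% = SB-334867-A antagonist wells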
V1R ag counter: counter-screen for oxytocin receptor agonists: human V1a receptor agonists; AID 2797; P37288; 320,000 tested, 0.25% active; activation, % at 3 µM; CHO-V1R cells, Fluo-8 calcium fluorescence, agonist mode; 0% DMSO, 100% 3 nM vasopressin;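 active means activation above the mean activation of all tested compounds plus 3 SD, per screening run, cut at about 20% in these data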;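 further: signal is peak over basal fluorescence ratio across a 100 second FLIPR read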
OX1R antag-2: antagonists of human orexin 1 receptor (OX1R); inhibition, % at 6.6 µM; 330,000 tested, 1.8% active; O43613; AID 485270; OX1R-expressing cells, FRET antagonist read-out; in the data active means inhibition mostly above about 38%, no sharp cut-off; inactive means mostly below about 40%;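 further: 0% = agonist challenge alone and 100% = reference antagonist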
OXTR potentiate: potentiators of human oxytocin receptor; AID 2445; CHO-OTR cells, Fluo-8 calcium fluorescence, potentiator mode; 0% = oxytocin EC15, 100% = EC100; activation, % at 3 µM; 320,000 tested, 0.061% active; P30559;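 active means activation above that plate's cutoff, the mean activation of tested compounds plus 3 SD, cut at about 6.6% in these data, passing the limit was not always enough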;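 further: 100% uses oxytocin at 75 nM as the full agonist control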
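Measured by – Fluo-8 calcium dye fluorescence · Test system – human OTR in CHO cells · Dosing – one concentration, 3.0 µM compound · Controls – EC15 oxytocin alone as 0%, 75 nM oxytocin as 100% · Evaluation – normalized max/min fluorescence ratio, % activation · Timing – 6 min pre-incubation, 100 s read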
* = called active by the depositor; . = not tested or not shown.

SMILES	OXTR agonist	CHO parental Ca	OX1R antag-1	V1R ag counter	OX1R antag-2	OXTR potentiate
O=C(/C=C/c1ccccc1Cl)OCC(=O)c1ccc[nH]1	3	-10	8	1	1	-8
CCC(C)/C(C)=N/Nc1ccc(S(N)(=O)=O)cc1[N+](=O)[O-] (stereo unspecified)	-2	21	-19	0	76*	-19
COc1ccc(CCn2c(=N)c(C(=O)NCC3CCCO3)cc3c(=O)n4ccccc4nc32)cc1OC (stereo unspecified)	0	-10	-20	0	50*	-10
CC1=NN(c2ccc(F)cc2)C(=O)C1C(c1cccc(O)c1)c1c(C)[nH]n(-c2ccc(F)cc2)c1=O (stereo unspecified)	9	-2	7	5	11	-11
Cc1onc(-c2ccccc2Cl)c1C(=O)NCCn1c(C)cc2ccccc21	0	-3	7	2	46*	-4
O=C(Nc1nnc(-c2ccccc2)o1)c1nc2ccccc2s1	88*	28*	6	83*	6	-9
O=C1C=C(NCCN2CCOCC2)C(=O)c2cnccc21	1	-4	1	0	115*	-6
CC(=O)N(C1=C(Cl)C(=O)c2ccccc2C1=O)C1CCCCC1	-2	38*	22	-1	71*	-1
CC(=O)c1c(C)[nH]c(C(=O)C(C)Sc2nnc(NC3CC3)s2)c1C (stereo unspecified)	13	-15	13	7	9	-13
C[C@H](CO)N1C[C@H](C)[C@@H](CN(C)S(=O)(=O)c2cccs2)Oc2ccc(NS(=O)(=O)c3ccc(F)cc3)cc2C1=O	-1	-7	-11	0	7	-8
O=C(Cn1cnc2c(NCc3ccccc3)ncnc21)NCCCc1ccccc1	.	-9	-21	.	12	.
Cc1cc(NC(=O)CN2C(=O)S/C(=C\c3ccccc3)C2=O)no1	0	-2	-4	-1	17	7
CCN(c1ccccc1)S(=O)(=O)c1cc(C(=O)O)ccc1C	1	-10	-14	0	9	5
Cc1ccc(C)c(S(=O)(=O)N2CCCC2CNC(=O)C(=O)NC2CC2)c1 (stereo unspecified)	0	-8	-11	0	24	-1
O=C1C=C(Nc2cccc3cccnc23)c2ccccc2C1=O	0	-8	-10	0	64*	1
CSc1nsc(N/N=C/c2ccccc2)c1C#N	2	7	-10	0	12	-8
O=C(N/N=C/c1ccc2nccnc2c1)c1ccncc1	1	-7	-5	0	55*	-2
CC(C)C(=O)N1CCN(c2ccc(NC(=O)c3ccc(Br)o3)cc2)CC1	-1	-6	-7	2	39	-8
O=C1CCCN2N=C(SCC(=O)Nc3cccc(C(F)(F)F)c3)SC2=N1	10	37*	-14	11	29	-10
O=C1c2cccc3cc([N+](=O)[O-])cc(c23)C(=O)N1CC1CCCO1 (stereo unspecified)	-1	-4	-22	-1	60*	0
Cc1ccn2cc(-c3cccc(NC(=O)C(C)C)c3)nc2c1	-1	-6	-11	-1	20	-9
CCOc1ccccc1NC(=O)CSc1nc2nc(-c3cccs3)cc(C(F)(F)F)c2c(=O)[nH]1	-2	-18	-24	1	47*	-8
O=C(Nc1nnc(-c2ccc3c(c2)CCCC3)o1)c1ccc(Cl)cc1Cl	-1	-5	5	-1	55*	-3
COc1ccccc1Oc1c(C)oc2cc(OC(=O)c3ccco3)ccc2c1=O	-2	-2	-14	-1	11	-5
CCCCN1CC(=O)N2[C@H](c3ccc(OC)cc3)[C@@H]3C(=O)N(CC)C(=O)[C@@H]3[C@]2(C)C1=O	0	-3	-3	1	25	4
SMILES	OXTR agonist	CHO parental Ca	OX1R antag-1	V1R ag counter	OX1R antag-2	OXTR potentiate
CCC1Sc2ccc(S(=O)(=O)Nc3ccc(OC)c(OC)c3)cc2NC1=O (stereo unspecified)	7	45*	46*	6	24	-23
COC(=O)[C@H](Cc1ccccc1)NC(=O)Cn1cnc(C(=O)Nc2ccc(C)c(C)c2)n1	.	-18	-16	.	12	.
COc1cc(NC(=O)C2CC(=O)N(CCc3ccc(F)cc3)C2)cc(OC)c1OC (stereo unspecified)	0	0	-11	-1	6	1
COc1cc(CNc2ccc3[nH]c(=O)[nH]c3c2)ccc1OCC(=O)NC(C)(C)C	0	99*	-15	0	28	-1
NC(=O)NC(=O)c1nccnc1C(=O)O	-1	-4	5	1	-2	-15
COc1ccc(CCNC(=O)C(=O)NCC2OCCN2S(=O)(=O)c2ccc(Cl)cc2)cc1OC (stereo unspecified)	8	-6	-18	6	10	-7
Cc1ccc(N(CC(O)CON=C2c3ccccc3-c3ccccc32)S(C)(=O)=O)cc1 (stereo unspecified)	4	-6	33	3	54*	-9
COCCCn1c(=O)c2ccccc2n(CC(=O)Nc2ccc3c(c2)OCCO3)c1=O	0	-1	-14	0	5	2
O=C(c1ccc(-c2ccc([N+](=O)[O-])cc2)o1)N1CCCCC1	-1	-9	-3	-1	26	-6
Cn1c(=O)c(NCCc2ccccc2)c2c3c(cccc31)C(=O)c1ccccc1-2	213*	100*	108*	279*	76	-17
Cc1ccc(CNC(=O)CN(C(=O)C2(C)CC(=O)N=C3C=CC=CN32)c2ccc(F)cc2)cc1 (stereo unspecified)	1	-6	3	0	12	2
COc1cc(OC)cc(C(=O)NCc2cc(C)nc3ccccc23)c1	2	-24	13	4	63*	-2
COc1cc(/C=C2\SC(=O)NC2=O)ccc1OCC(=O)N1CCOCC1	1	-14	16	1	52*	-7
O=C(CNC(=O)c1ccccn1)N=Nc1c(O)[nH]c2ccccc12	1	3	5	1	71*	-3
O=C(COC(=O)c1ccc(F)cc1F)NCc1ccc2c(c1)OCO2	2	-9	-8	0	3	0
CCNC(=S)N/N=C/c1cn(Cc2ccc(F)cc2)c2ccccc12	-2	-15	-21	1	7	-2
O=C(NCCSc1c(-c2ccccc2)[nH]c2ccccc12)c1cc2ccccc2oc1=O	0	-11	-6	0	56*	-8
Cc1nc2c(-c3ccc(Cl)cc3)cnn2c(N)c1-c1ccc(F)cc1	2	1	-23	1	15	-1
CCc1cc(C(=O)NC2CCCc3c2cnn3-c2cccc(C)c2C)n(C)n1 (stereo unspecified)	10	62*	38	9	60*	-9
C=Cn1cc[n+](CC(=O)C(C)(C)C)c1	0	-1	-6	0	5	1
